From ChEMBL document CHEMBL1128402, “Irreversible inhibitors of nicotinic acetylcholine receptors: isolation and structural characterization of the biologically active solvolysis products of bipinnatin-A and bipinnatin-C” (J Med Chem, 1995) come the findings set out here.

The nature of series [1]: Half-life was determined. In kind it is ADME. In a few lines:
(§1)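 Toxin at 100 μM (diluted from 10 mM DMSO stock) in 25 mM sodium phosphate, pH 7.4, 1% DMSO, at 22–24 °C for various times. Fit by nonlinear regression to a single-exponential decay; mean ± SEM of 3–9 independent experiments.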

Series [2] is described as follows: Rate constant of solvolysis for the compound was determined. It is filed as ADME. Put shortly:
as §1

Series [3] can be described thus: Rate of acetate production by the compound was determined. It is filed as ADME. Put shortly: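 Toxin at 100 μM in 25 mM sodium phosphate, pH 7.4, 1% DMSO, at 22–24 °C for up to 8 h. Acetic acid was then measured with a coupled enzyme assay (NAD to NADH, A340 every 5 s for 5 min, initial rate by linear regression, calibrated with 25–200 μM acetate standards). Percent of maximum fit to a single-exponential growth function; mean ± SEM of 3–9 experiments.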

Series [4] in a line: Amount acetic acid produced by the compound. In kind it is ADME.
A short description of series [5]: Amount of acetic acid produced by the compound. In kind it is ADME.
In series [6] the test system is BC3H-1. Kind of series: Irreversible inhibition of [1251]alpha-bungarotoxin binding to Nicotinic acetylcholine receptor (neuronal and muscle) by bipinnatin-A on intact BC3H-1 cell lines. In kind it is cell-based. Conditions: dose or concentration not given here. In a few lines:
(§2)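 Each toxin was preincubated 0–8 h in pH 7.4 phosphate buffer, then its HPLC-isolated peak was dissolved in Hepes/KCl assay buffer pH 7.4 with 1% DMSO. BC3H-1 cells were equilibrated 20 min at 22–24 °C, given the toxin for 1 h, washed, then given saturating [125I]-α-bungarotoxin (15–20 nM) for 1 h. Bound label was gamma-counted, nonspecific binding defined with 100 nM α-bungarotoxin, run in triplicate.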

In series [7] the test system is BC3H-1. The series can be described thus: Irreversible inhibition rate of [1251]alpha-bungarotoxin binding to Nicotinic acetylcholine receptor (neuronal and muscle) by bipinnatin-A on intact BC3H-1 cell lines. It is filed as cell-based. In a few lines:
(§3)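 Toxin diluted to 100 µM in assay buffer with 1% DMSO was added straight onto BC3H-1 cells. At set times it was removed and remaining receptors were measured with saturating [125I]-α-bungarotoxin. The log of specific binding relative to time zero was plotted against time. Rates came from nonlinear regression, double-exponential where applicable, from at least two independent experiments.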

A short description of series [8]: Half-life of the bipinnatin-A(A4) was determined. It is filed as ADME.
A short description of series [9]: Apparent first-order rate of solvolysis for the bipinnatin-A(A4) was determined. It is filed as ADME.
Series [10] deals with BC3H-1. The series can be described thus: Irreversible inhibition rate of [1251]alpha-bungarotoxin binding to Nicotinic acetylcholine receptor (neuronal and muscle) by bipinnatin-A(A4) on intact BC3H-1 cell lines. In kind it is cell-based. In a few lines: as §3
For series [11], the system named is BC3H-1. Kind of series: Irreversible inhibition of [1251]alpha-bungarotoxin binding to Nicotinic acetylcholine receptor (neuronal and muscle) by bipinnatin-A(A4) on intact BC3H-1 cell lines. In kind it is cell-based. Conditions: dose or concentration not given here. Put shortly:
as §2

What is called half-life is the time needed for the level to fall by half in the phase considered. In [1], `CC(=O)OC1C2=C(C)C=C(O2)[C@@H]2O[C@@]2(C)CC2OC(=O)[C@@]3(O[C@H]23)C(OC(C)=O)C[C@@H]1C1(C)CO1` (some centres not stated) had a T1/2 of 1.24 h and a half-life of 1.17 h. In addition, in series [2], the Ksolv is 0.596 h⁻¹. Moreover, in series [3], the Activity turned out to be 0.589 h⁻¹.
In [1], `C=C(C=O)[C@H]1CC(OC(C)=O)[C@@]23O[C@@H]2C(C[C@]2(C)O[C@H]2C2=CC(C)=C(O2)C1OC(C)=O)OC3=O` (some centres not stated) had a T1/2 of 0.97 h and a half-life of 0.97 h. The compound further had a Ksolv in [2] of 0.719 h⁻¹. In [3], this compound came in with an Activity of 0.735 h⁻¹.
The compound `CC(=O)OCC[N+](C)(C)C` [ACETYLCHOLINE] came in with an Acid hydrolysis in series [4] of 0.22 mol/mol.
`C=C(C)[C@@H]1CC2=C(C=O)C=C(O2)[C@@H]2O[C@@]2(C)C[C@H]2OC(=O)[C@@]3(O[C@H]23)[C@@H](OC(C)=O)C1` [LOPHOTOXIN]: the half-life in series [1] is 40 h. This compound yielded a Ksolv in series [2] of 0.017 h⁻¹. Further, in series [5], the Activity stood at 0.17 M⁻¹.
In turn, `C=C(C(=O)OC)[C@H]1CC(OC(C)=O)[C@@]23O[C@@H]2C(C[C@]2(C)O[C@H]2C2=CC(C)=C(O2)C1OC(C)=O)OC3=O` (some centres not stated) showed a T1/2 in [1] of 1.04 h. For the same compound, the half-life was 1.08 h in series [1] and 1.74 h in series [8]. Besides, the inhibition in the series with BC3H-1 [6] was 41.5%; in the series with BC3H-1 [7] it was 0.29 min⁻¹; with BC3H-1 [10], 0.033 min⁻¹; with BC3H-1 [11], 57.5%. For the same compound, the Activity in [9] was found to be 0.399 h⁻¹; in series [3], 0.67 h⁻¹. This compound also had a Ksolv in series [2] of 0.638 h⁻¹.
